# What was measured:
# [1] = test system: Kv1.1, Kv1.2, Kv1.5 and Kv1.6 versus Kv2.1, Kv3.1 and Kv4.3; test: TEVC in Xenopus oocytes, block of different Kv channels; type: cell-based; details: 500 nM Psora-4, +40 mV
# Procedure, shortened: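 Channels expressed in Xenopus oocytes and recorded by two-electrode voltage clamp in modified ND96 (96 mM NaCl, 4 mM KCl, 5 mM HEPES, pH 7.5). Cells were held at −80 mV and stepped to +40 mV for 2 s every 10 s. Test compound was applied at 500 nM from a 10 mM DMSO stock, and block was analysed at +40 mV.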
# Kv1.5 A503L mutant = test: TEVC in Xenopus oocytes, Kv1.5 A503L mutant; type: cell-based, human; details: versus wild-type Kv1.5
# Kv1.3 = details: read-out: IC50 for block of Kv1.3; cited from earlier work
# Kv2.1 SP+CC mutant = test: TEVC in Xenopus oocytes, Kv2.1 SP+CC six-fold mutant; type: cell-based
# Procedure, shortened: (§1)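 Stage IV–V X. laevis oocytes cultured at 18 °C for 1–13 d in HEPES-buffered saline, pH 7.4, with gentamycine and pyruvate. Two-electrode voltage clamp in modified ND96 (4 mM KCl, pH 7.5). Currents were evoked by 2-s pulses to +40 mV every 10 s from −80 mV. Compound was taken from a 10 mM DMSO stock.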
# Kv3.1 = details: cited from earlier work
# Kv2.1 = target: T1, Kv2.1 (Homo sapiens, UniProt Q14721); test: TEVC in Xenopus oocytes, Kv2.1 wild type; type: cell-based; details: read-out: IC50 for Kv2.1
# T1 sequence (Q14721 1-858): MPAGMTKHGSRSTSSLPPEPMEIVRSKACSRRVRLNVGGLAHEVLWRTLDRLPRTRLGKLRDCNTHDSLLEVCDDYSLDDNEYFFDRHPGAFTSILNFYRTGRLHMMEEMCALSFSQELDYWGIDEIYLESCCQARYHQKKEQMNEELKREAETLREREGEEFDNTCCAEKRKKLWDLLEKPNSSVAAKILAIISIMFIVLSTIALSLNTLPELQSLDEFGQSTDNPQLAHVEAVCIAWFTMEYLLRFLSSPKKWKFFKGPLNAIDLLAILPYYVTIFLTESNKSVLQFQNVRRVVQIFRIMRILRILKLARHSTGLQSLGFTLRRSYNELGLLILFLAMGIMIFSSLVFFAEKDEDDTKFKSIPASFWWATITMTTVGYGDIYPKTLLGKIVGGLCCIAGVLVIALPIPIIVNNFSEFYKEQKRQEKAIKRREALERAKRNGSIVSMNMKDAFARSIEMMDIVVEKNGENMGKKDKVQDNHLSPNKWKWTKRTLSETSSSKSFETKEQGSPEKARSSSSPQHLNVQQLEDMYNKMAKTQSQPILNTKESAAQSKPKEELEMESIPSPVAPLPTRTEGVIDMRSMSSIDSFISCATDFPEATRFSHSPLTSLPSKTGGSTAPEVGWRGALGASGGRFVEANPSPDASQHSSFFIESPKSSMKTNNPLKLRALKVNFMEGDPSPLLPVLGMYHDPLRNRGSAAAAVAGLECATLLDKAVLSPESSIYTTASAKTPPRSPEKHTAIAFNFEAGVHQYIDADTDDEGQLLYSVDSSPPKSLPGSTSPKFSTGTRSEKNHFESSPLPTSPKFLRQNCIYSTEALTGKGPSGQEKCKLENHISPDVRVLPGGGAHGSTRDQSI
# Procedure, shortened: as §1
# Kv1.5 mutant channels = test: TEVC in Xenopus oocytes, Kv1.5 scanning mutants; type: cell-based, human
# Kv1.5 = details: read-out: IC50 for block of Kv1.5; cited from earlier work
# Kv1.5 channels = Kv1.5 channels (Homo sapiens, UniProt P22460); type: cell-based
# Chain of Kv1.5 channels (P22460 whole entry): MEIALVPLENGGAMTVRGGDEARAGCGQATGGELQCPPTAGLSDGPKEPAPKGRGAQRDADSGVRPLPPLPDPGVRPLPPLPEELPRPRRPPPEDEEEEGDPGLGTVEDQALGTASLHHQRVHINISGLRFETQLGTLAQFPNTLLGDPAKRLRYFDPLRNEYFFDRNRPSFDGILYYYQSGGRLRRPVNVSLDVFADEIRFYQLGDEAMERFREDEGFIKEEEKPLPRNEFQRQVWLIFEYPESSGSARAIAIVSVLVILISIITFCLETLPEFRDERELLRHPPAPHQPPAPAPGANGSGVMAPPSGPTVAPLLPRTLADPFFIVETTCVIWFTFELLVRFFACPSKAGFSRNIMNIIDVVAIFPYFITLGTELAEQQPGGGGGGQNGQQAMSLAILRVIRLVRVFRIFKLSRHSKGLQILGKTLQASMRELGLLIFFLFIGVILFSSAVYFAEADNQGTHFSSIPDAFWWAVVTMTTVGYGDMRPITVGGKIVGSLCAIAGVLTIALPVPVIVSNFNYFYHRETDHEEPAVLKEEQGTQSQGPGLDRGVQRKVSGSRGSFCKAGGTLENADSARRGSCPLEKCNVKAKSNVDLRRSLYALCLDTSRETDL
smiles,measurement,setting,value
O=c1ccc2c(OCCCCc3ccccc3)c3ccoc3cc2o1 [Psora-4],"sensitivity of Kv1 subfamily members versus Kv2.1, Kv3.1 and Kv4.3",[1],much more sensitive
same,increase of IC50 for A503L mutant,Kv1.5 A503L mutant,~100 fold
same,IC50,"Kv2.1 SP+CC mutant; read-out: IC50 for Kv2.1 SP+CC, six-fold mutant",0.58 µM
same,block of other K+ channels including Kv3.1,Kv3.1,micromolar range
same,IC50,Kv2.1,~3.9 µM
same,"increase of IC50 by S4, S4-S5 linker and S5 mutations",Kv1.5 mutant channels; side-pocket hits versus wild-type Kv1.5,up to 276 fold
"CC[N+](CC)(CC)CC [TEA, tetraethyl-ammonium]",effect on inhibition by 100 nM Psora-4,Kv1.5 channels,prevented the otherwise complete inhibition
same,effect on kinetics of Psora-4 block,Kv1.5 channels,slowed the kinetics of block
"CCCCC[N+](CCCCC)(CCCCC)CCCCC [TPA, tetrapentyl-ammonium]",competition with Psora-4 in the central cavity,"Kv1.5 channels; TPA pre-applied, same conditions as TEA",no apparent competition
CCCCN1CCCCC1C(=O)Nc1c(C)cccc1C (centres unmarked) [bupivacaine],inhibition of S4 and S4-S5 linker mutants,"Kv1.5 mutant channels; control pore blocker, side-pocket mutants",None of the mutations in the S4 segment or the S4–S5 linker reduced bupivacaine inhibition
